Columns and labels:
Homo sapiens [1] = species: Homo sapiens; test: Inhibition of HSP70 in human BT/LapR1.0 cells assessed as potentiation of 1 uM of lapatinib-induced growth inhibition after 72 hrs by measuring coefficient of drug interaction by cell titer-glo based luminescence assay
BT-474 [2] = test: Potentiation of lapatinib-induced growth inhibition of human BT474 cells assessed as coefficient of drug interaction after 72 hrs by cell titer-glo based luminescence assay; type: functional
[3] = Growth inhibition of human BT474 cells at 10 uM after 72 hrs by cell titer-glo based luminescence assay; set-up: species or system BT-474; conditions: read-out: GI
How it was run: (§1)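 Cells were trypsinised and seeded at 5000 cells/well, then cultured 24 h at 37 °C. Compound was added at 10 µM, alone or with 1 µM lapatinib, and incubated 72 h at 37 °C. CellTiter-Glo reagent was added at a volume equal to the medium, followed by 3 min shaking and 10 min at room temperature. Luminescence (ATP) was read and normalised to the blank control group.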

BT-474 [4] = test: Potentiation of lapatinib-induced growth inhibition of human BT474 cells at 10 uM after 72 hrs by cell titer-glo based luminescence assay; type: functional; conditions: BT-474, 72 h, read-out: GI; how it was run: as §1
[5] = Growth inhibition of human BT/LapR1.0 cells at 10 uM after 72 hrs by cell titer-glo based luminescence assay; conditions: read-out: GI; how it was run: as §1
Homo sapiens [6] = species: Homo sapiens; test: Inhibition of HSP70 in human BT/LapR1.0 cells assessed as potentiation of 1 uM of lapatinib-induced growth inhibition at 10 uM after 72 hrs by cell titer-glo based luminescence assay; how it was run: as §1
[7] = biological target: Chaperone protein DnaK (Escherichia coli) (UniProt P0A6Y8); test: Inhibition of Escherichia coli DnaK ATPase activity at 200 uM incubated on shaker for 10 mins followed by 30 mins incubation by malachite green reagent based colorimetric assay

inhibition [7] | SMILES | Activity (Homo sapiens [1]) | Activity (BT-474 [2]) | inhibition at 72 h, 10 µM [3] | inhibition of growth at 10 µM (BT-474 [4]) | inhibition at 72 h, 10 µM [5] | growth inhibition (GI) (Homo sapiens [6])
< 20% | O=C(/C=C/c1ccccc1)NC(NC(=S)Nc1ccccn1)C1CC1 (configuration not stated) | < 1 | <1 | 2.4% | 78.8% | 6% | 25.2%
< 20% | COc1cc(/C=C/C(=O)NC(NC(=O)Nc2ccccn2)C(C)C)cc(OC)c1OC (configuration not stated) | < 1 | <1 | 12.4% | 86.2% | 18.2% | 57.6%
< 20% | CC(C)(C)C(NC(=O)/C=C/c1ccccc1)NC(=S)Nc1ccccc1 (configuration not stated) | < 1 | 0.85 | 9.6% | 83.5% | 11.4% | 33%
< 20% | COc1cc(/C=C/C(=O)NC(CC(C)C)NC(=S)Nc2ccccn2)cc(OC)c1OC (configuration not stated) | < 1 | <1 | 24.9% | 87.8% | 38.7% | 61%
< 20% | CC(C)(C)CC(NC(=O)/C=C/c1ccccc1)NC(=S)Nc1ccccc1 (configuration not stated) | < 1 | 0.79 | 11.3% | 84.9% | 34.6% | 53%
41% | Cc1ccccc1NC(=S)NC(CC(C)(C)C)NC(=O)/C=C/c1ccccc1 (configuration not stated) | 0.79 | 0.74 | 18.2% | 84.2% | 18.9% | 41%
< 20% | COc1cc(/C=C/C(=O)NC(NC(=S)Nc2cccnc2)C(C)(C)C)cc(OC)c1OC (configuration not stated) | < 1 | <1 | 10.3% | 84.7% | 16% | 56%
< 20% | CC(C)(C)C(NC(=O)/C=C/c1ccccc1)NC(=S)NC1CCCCC1 (configuration not stated) | < 1 | 0.77 | 13% | 85.2% | 34.3% | 47.2%

More lines, now with the values behind:

SMILES | inhibition [7] | Activity (Homo sapiens [1]) | Activity (BT-474 [2]) | inhibition at 72 h, 10 µM [3] | inhibition of growth at 10 µM (BT-474 [4]) | inhibition at 72 h, 10 µM [5] | growth inhibition (GI) (Homo sapiens [6])
O=C(/C=C/c1ccccc1)NC(NC(=S)Nc1ccccc1)C1CC1 (configuration not stated) | < 20% | < 1 | <1 | 3.8% | 81.4% | 8.7% | 27.8%
COc1cc(/C=C/C(=O)NC(CC(C)C)NC(=S)Nc2cccnc2)cc(OC)c1OC (configuration not stated) | 38.5% | < 1 | <1 | 9.2% | 79.1% | 10.5% | 54.2%
COc1cc(/C=C/C(=O)NC(CC(C)C)NC(=S)NC2CCCCC2)cc(OC)c1OC (configuration not stated) | 46.2% | < 1 | 0.73 | 16.5% | 83.4% | 38.8% | 48.1%
COc1cc(/C=C/C(=O)NC(NC(=S)NC2CCCCC2)C(C)(C)C)cc(OC)c1OC (configuration not stated) | 35.8% | 0.86 | 0.56 | 13.5% | 87.3% | 39.8% | 57.8%
COc1cc(/C=C/C(=O)NC(CC(C)C)NC(=S)Nc2ccccc2)cc(OC)c1OC (configuration not stated) | 50.4% | < 1 | <1 | 7.3% | 76.6% | 9.4% | 42.2%
COc1cc(/C=C/C(=O)NC(NC(=S)Nc2ccccc2)C2CC2)cc(OC)c1OC (configuration not stated) | 50.5% | < 1 | <1 | 12.2% | 85.2% | 13.7% | 56%
COc1cc(/C=C/C(=O)NC(CC(C)(C)C)NC(=S)Nc2ccccn2)cc(OC)c1OC (configuration not stated) | < 20% | < 1 | <1 | 25.8% | 88.5% | 31.5% | 65.9%
Cc1ccccc1NC(=S)NC(NC(=O)/C=C/c1ccccc1)C(C)(C)C (configuration not stated) | < 20% | < 1 | <1 | 7% | 78.7% | 9.7% | 20.5%
COc1cc(/C=C/C(=O)NC(NC(=S)NC2CCCCC2)C(C)C)cc(OC)c1OC (configuration not stated) | < 20% | 0.8 | 0.82 | 15.3% | 82.2% | 22.6% | 45.7%
COc1cc(/C=C/C(=O)NC(CC(C)(C)C)NC(=S)Nc2cccnc2)cc(OC)c1OC (configuration not stated) | 47.1% | < 1 | 0.81 | 22.1% | 89.9% | 19.3% | 59.9%
COc1cc(/C=C/C(=O)NC(NC(=S)Nc2cccnc2)C2CC2)cc(OC)c1OC (configuration not stated) | < 20% | < 1 | <1 | 8.6% | 85.2% | 12.3% | 55.7%
COc1cc(/C=C/C(=O)NC(CC(C)(C)C)NC(=S)Nc2ccccc2)cc(OC)c1OC (configuration not stated) | 44.1% | < 1 | 0.65 | 19% | 90.9% | 40.9% | 62.3%
CC(C)CC(NC(=O)/C=C/c1ccccc1)NC(=S)NC1CCCCC1 (configuration not stated) | 58.4% | < 1 | 0.77 | 13.5% | 84% | 19.8% | 33.4%
COc1cc(/C=C/C(=O)NC(NC(=O)Nc2ccccc2)C(C)C)cc(OC)c1OC (configuration not stated) | – | < 1 | <1 | 4.8% | 79.1% | 11.4% | 32.8%
CC(C)CC(NC(=O)/C=C/c1ccccc1)NC(=S)Nc1ccccc1 (configuration not stated) | < 20% | < 1 | 0.86 | 17.7% | 85% | 13.6% | 36.9%
CC(C)C(NC(=O)/C=C/c1ccccc1)NC(=S)Nc1ccccc1 (configuration not stated) | < 20% | < 1 | <1 | 9.4% | 82% | 11.5% | 30%

From ChEMBL document CHEMBL3853294, “Design, synthesis and biological evaluation of novel HSP70 inhibitors: N, N'-disubstituted thiourea derivatives” (Eur J Med Chem, 2016)
